28 compounds from ChEMBL document CHEMBL4190359, “Synthesis and Investigation of S-Substituted 2-Mercaptobenzoimidazoles as Inhibitors of Hedgehog Signaling” (ACS Med Chem Lett, 2017) can be followed below.

Structures are written as SMILES. The source made the active and inactive calls. The calls are words filed in the database; no cut-off is given here.

A word on the inhibition: it is how much of the control response was suppressed. In general, IC50 refers to the concentration needed to halve the response being measured.

Series [1] has as its target T1, Alkaline phosphatase, tissue-nonspecific isozyme (Homo sapiens) (UniProt P05186).
T1 sequence (whole entry): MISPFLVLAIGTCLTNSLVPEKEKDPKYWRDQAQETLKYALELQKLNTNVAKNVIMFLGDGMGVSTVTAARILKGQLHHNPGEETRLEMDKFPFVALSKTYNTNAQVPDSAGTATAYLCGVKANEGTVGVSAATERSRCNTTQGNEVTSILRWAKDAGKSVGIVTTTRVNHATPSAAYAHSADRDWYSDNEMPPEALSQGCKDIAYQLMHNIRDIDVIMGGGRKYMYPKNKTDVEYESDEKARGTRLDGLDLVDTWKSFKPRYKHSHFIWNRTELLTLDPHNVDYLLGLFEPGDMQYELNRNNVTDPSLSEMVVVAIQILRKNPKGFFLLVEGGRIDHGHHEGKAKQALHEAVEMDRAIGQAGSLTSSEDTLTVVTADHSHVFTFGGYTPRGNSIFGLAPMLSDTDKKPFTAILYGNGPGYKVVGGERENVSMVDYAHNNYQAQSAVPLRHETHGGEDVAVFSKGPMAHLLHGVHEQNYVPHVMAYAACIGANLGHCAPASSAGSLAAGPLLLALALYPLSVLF
Description: Inhibition of recombinant human C-terminal His6-tagged alkaline phosphate activity (Leu18 to Ser502 residues) using CDP-star as substrate pretreated for 30 mins followed by substrate addition measured after 60 mins by luminescence assay.

The nature of series [2]: Cytotoxicity against mouse C3H10T1/2 cells assessed as cell viability by CellTiter-Glo assay. Format: cell-based, C3H 10T1/2. Also on record: concentration or dose not given beside the values. The settings on record: read-out: Activity. (In general: Cellular ATP, detected with luciferase, serves as a proxy for viable cell number.)
A short description of series [3]: (§1) Inhibition of Hedgehog signaling pathway in mouse C3H10T1/2 cells assessed as reduction in purmorphamine-induced increase in alkaline phosphatase level using CDP-star as substrate pretreated for 1 hr followed by purmorphamine addition measured after 5 days by luminescence assay. It counts as cell-based. The procedure, abridged: (§2)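 Osteogenesis assay in multipotent C3H/10T1/2 mesenchymal progenitor cells; differentiation to osteoblasts driven by SMO agonist purmorphamine; read-out is induced alkaline phosphatase expression; IC50 derived from reduction of this signal.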

Series [4] can be described thus: Cytotoxicity against mouse Shh Light2 cells assessed as cell viability by CellTiter Glo assay. Format: cell-based, Shh Light II. More on the design: concentration or dose not given beside the values. The settings on record: read-out: Activity.
Series [5] in a line: Inhibition of Hedgehog signaling in mouse Shh Light2 cells assessed as reduction in purmorphamine-induced Gli mediated transcriptional activity pretreated for 1 hr followed by purmorphamine addition measured after 48 hrs by luciferase reporter gene assay. Format: cell-based. (Reporter assays use an easily measured gene product as a stand-in for the process of interest.)
Series [6] relates to C3H 10T1/2. Nature of the series: Cytotoxicity against mouse C3H10T1/2 cells by CellTiter-Glo assay. It counts as cell-based.
Series [7] deals with Shh Light II. Nature of the series: Cytotoxicity against mouse Shh Light2 cells by CellTiter Glo assay. It counts as cell-based.
Series [8] is filed under the species Mus musculus. Described as §1. It counts as cell-based. The procedure, abridged: as §2
The species entered for series [9] is Homo sapiens. Description: Inhibition of Hedgehog signaling pathway (unknown origin). The following applies: concentration not given here.
[10] abbreviates: Mus musculus, C3H 10T1/2, read-out: IC50.
[11] abbreviates: Mus musculus, Shh Light2, read-out: IC50.

Take `Cc1cccc(C)c1OCCCSc1nc2ccccc2[nH]1`: in series [1], the inhibition result was “inactive”. Further, the viability in series [2] and in series [4] was above 80% throughout. Also, the IC50 in series [3] (setting [10]) was found to be 5.6 µM; in series [5] (setting [11]), 4.12 µM.

`Cc1ccc(OCCCSc2nc3ccccc3[nH]2)cc1`: the inhibition result in series [1] was “inactive”. Further, the viability in series [2] was above 80%. Moreover, in series [3] (setting [10]), the IC50 stood at 6.29 µM.

For the compound `Oc1ccc(OCCSc2nc3ccccc3[nH]2)cc1`, the inhibition result in [1] was “inactive”. Besides, the concentration for half-maximal inhibition (IC50) in series [3] (setting [10]) turned out to be 2.23 µM; in series [6] it was 7.12 µM; in [7], 7.7 µM; in [5] (setting [11]) it was 8.12 µM.

Take `Clc1ccc(SCCCSc2nc3ccccc3[nH]2)cc1`: the inhibition result in [1] was “inactive”. Also, the viability in series [2] and in series [4] was above 80% throughout. The IC50 in [3] (setting [10]) was 2.85 µM; in series [5] (setting [11]), above 10 µM.

For `COC(=O)c1cccc(OCCSc2nc3ccccc3[nH]2)c1`, the inhibition entry in [1] was “inactive”. The viability in series [2] and in [4] was above 80% in each case. For the same compound, the IC50 result in series [3] and in series [5] was “Not Active” in each case.

For `Fc1ccccc1OCCSc1nc2ccccc2[nH]1`, in [1], the inhibition result is “inactive”. Further, in series [2], the viability was above 80%. Also, in series [3] (setting [10]), the half-maximal inhibitory concentration (IC50) was 2.32 µM.

With `Cc1cccc(C)c1OCCSc1nc2ccccc2[nH]1`, the inhibition entry in series [1] is “inactive”. The viability in series [2] and in series [4] was above 80% each time. The IC50 in [3] (setting [10]) was found to be 1.76 µM; in [5] (setting [11]), 3.16 µM. In series [8], the inhibition result is “Dose-dependent effect”.

As for `c1ccc2cc(OCCSc3nc4ccccc4[nH]3)ccc2c1`, in series [1], the inhibition result is “inactive”. The viability in series [2] and in series [4] was above 80% in each case. For the same compound, the figures for the IC50 in series [3] (setting [10]) and in series [5] (setting [11]) were 4.49 µM and 7.29 µM, respectively.

Take `Cc1ccccc1OCCSc1nc2ccccc2[nH]1`: the inhibition entry in [1] is “inactive”. Moreover, the viability in series [2] and in [4] was above 80% throughout. Further, the values for the IC50 in series [3] (setting [10]) and in [5] (setting [11]) were 4.26 µM and 6.93 µM, respectively.

Turning to `Cc1ccc2nc(NCCOc3ccccc3)sc2c1`, the inhibition entry in [1] was “inactive”. In series [2], the viability is above 80%. Also, the IC50 result in series [3] is “Not Active”.

Take `Clc1cc(Cl)c(SCCSc2nc3ccccc3[nH]2)cc1Cl`: the inhibition result in [1] is “inactive”. Also, the viability in [2] is above 80%. Further, the IC50 in series [3] (setting [10]) was determined as 5.71 µM.

For `CS(=O)(=O)c1ccc(C(=O)Nc2ccc(Cl)c(-c3ccccn3)c2)c(Cl)c1` [VISMODEGIB], the inhibition entry in series [1] is “inactive”. Further, the viability in series [2] and in series [4] was above 80% each time. Besides, the IC50 in series [3] (setting [10]) was 0.14 µM; in [5] (setting [11]) it was 0.98 µM.

In the case of `Cc1cccc(OCCSc2nc3ccccc3[nH]2)c1`, the inhibition entry in [1] is “inactive”. Also, the viability in series [2] and in [4] was above 80% in each case. Besides, the IC50 stood at 2.08 µM in [3] (setting [10]) and 5.11 µM in series [5] (setting [11]).

As for `Cc1cccc(OCCCSc2nc3ccccc3[nH]2)c1`, the inhibition result in series [1] is “inactive”. Besides, the viability in [2] is above 80%. Also, the IC50 result in [3] was “Not Active”.

As for `Cc1cccc(SCCSc2nc3ccccc3[nH]2)c1`, the inhibition result in series [1] is “inactive”. The viability in [2] and in series [4] was above 80% throughout. In addition, the IC50 in [3] (setting [10]) was found to be 3.06 µM; in series [5] (setting [11]), 3.48 µM.

Consider `COc1ccc(SCCSc2nc3ccccc3[nH]2)cc1`, for which the inhibition result in series [1] is “inactive”. Besides, the viability in series [2] and in series [4] was above 80% throughout. Further, the IC50 in [3] (setting [10]) was 5.63 µM; in series [5] (setting [11]), 3.55 µM.

On to `c1ccc(OCCSc2nc3ccccc3[nH]2)cc1`, for which the inhibition entry in series [1] was “inactive”. Moreover, the viability in series [2] and in series [4] was above 80% in each case. For the same compound, the IC50 amounted to 2.22 µM in [3] (setting [10]) and 8.92 µM in series [5] (setting [11]).

Turning to `Cc1ccc(C)c(OCCSc2nc3ccccc3[nH]2)c1C`, the inhibition result in series [1] was “inactive”. In series [2], the viability was above 80%. Besides, the IC50 in series [3] (setting [10]) came to 2.9 µM.

Take `CC(C)c1ccccc1OCCSc1nc2ccccc2[nH]1`: the inhibition entry in series [1] is “inactive”. The viability in [2] was above 80%. Also, in series [3] (setting [10]), the IC50 is above 10 µM.

Turning to `c1ccc(-c2ccc(OCCSc3nc4ccccc4[nH]3)cc2)cc1`, the inhibition entry in series [1] is “inactive”. In series [2], the viability is above 80%. In addition, the IC50 entry in [3] was “Not Active”.

Take `Cc1ccc(C)c(OCCSc2nc3ccccc3[nH]2)c1`: in series [1], the inhibition result is “inactive”. In addition, the viability in series [2] was above 80%. In addition, in series [3] (setting [10]), the IC50 stood at 6.41 µM.

For `CCOC(=O)CCCn1c(SCCOc2c(F)cccc2F)nc2ccccc21`, the inhibition in series [9] is 12%.

On to `Cc1cc(OCCSc2nc3ccccc3[nH]2)ccc1Cl`, for which the inhibition entry in series [1] is “inactive”. Moreover, the viability in [2] and in [4] was above 80% throughout. In addition, the values for the concentration for half-maximal inhibition (IC50) in [3] (setting [10]) and in series [5] (setting [11]) were 2.57 µM and 7.89 µM, respectively.

Regarding `COc1ccccc1OCCSc1nc2ccccc2[nH]1`, in [1], the inhibition result is “inactive”. Besides, the viability in series [2] was above 80%. The IC50 in series [3] (setting [10]) was found to be 2.61 µM.

Turning to `O=[N+]([O-])c1cccc(OCCSc2nc3ccccc3[nH]2)c1`, the inhibition result in [1] was “inactive”. For the same compound, the viability in [2] and in [4] was above 80% in each case. The IC50 in series [3] (setting [10]) is 4.47 µM; in series [5] (setting [11]) it was 6.49 µM.

In the case of `Cc1ccc(OCCSc2nc3ccccc3[nH]2)c([N+](=O)[O-])c1`, the inhibition result in series [1] is “inactive”. In [2], the viability is above 80%. Further, the IC50 entry in [3] is “Not Active”.

As for `CC(C)c1cccc(OCCSc2nc3ccccc3[nH]2)c1`, the inhibition entry in series [1] is “inactive”. The viability in series [2] was above 80%. The IC50 in [3] (setting [10]) amounted to 9.17 µM.

Consider `Cc1ccc2nc(NCCOc3c(C)cccc3C)sc2c1`, for which the inhibition result in series [1] is “inactive”. The viability in series [2] was above 80%. Besides, the IC50 in series [3] (setting [10]) is above 10 µM.
